# The list is not random: actives were taken first. Their share in the collection is about 3.2%.
# UBC13 inh: UBC13 polyubiquitin chain formation inhibitors, primary screen, biochemical, TR-FRET, uHTS; 0.47% of 330,000 active; AID 485273, 2010; inhibition, % at 20 µM; Ubiquitin-conjugating enzyme E2 N (Homo sapiens), P61088; in the data active means inhibition above about 45%, passing the limit was not always enough
# Apaf1 inhib: inhibitors of human Apaf-1 apoptosome, primary screen, biochemical, DEVD-Rh110 fluorescence, uHTS | reconstituted apoptosome caspase-3 activity | inhibition, % at 20 µM | 0.71% of 330,000 active; active means inhibition of at least 40% at 20 µM;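 further: plate controls were DMSO wells for no effect and DEVD-CHO caspase inhibitor wells for full effect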
# Target sequence (O14727 whole entry, looked up): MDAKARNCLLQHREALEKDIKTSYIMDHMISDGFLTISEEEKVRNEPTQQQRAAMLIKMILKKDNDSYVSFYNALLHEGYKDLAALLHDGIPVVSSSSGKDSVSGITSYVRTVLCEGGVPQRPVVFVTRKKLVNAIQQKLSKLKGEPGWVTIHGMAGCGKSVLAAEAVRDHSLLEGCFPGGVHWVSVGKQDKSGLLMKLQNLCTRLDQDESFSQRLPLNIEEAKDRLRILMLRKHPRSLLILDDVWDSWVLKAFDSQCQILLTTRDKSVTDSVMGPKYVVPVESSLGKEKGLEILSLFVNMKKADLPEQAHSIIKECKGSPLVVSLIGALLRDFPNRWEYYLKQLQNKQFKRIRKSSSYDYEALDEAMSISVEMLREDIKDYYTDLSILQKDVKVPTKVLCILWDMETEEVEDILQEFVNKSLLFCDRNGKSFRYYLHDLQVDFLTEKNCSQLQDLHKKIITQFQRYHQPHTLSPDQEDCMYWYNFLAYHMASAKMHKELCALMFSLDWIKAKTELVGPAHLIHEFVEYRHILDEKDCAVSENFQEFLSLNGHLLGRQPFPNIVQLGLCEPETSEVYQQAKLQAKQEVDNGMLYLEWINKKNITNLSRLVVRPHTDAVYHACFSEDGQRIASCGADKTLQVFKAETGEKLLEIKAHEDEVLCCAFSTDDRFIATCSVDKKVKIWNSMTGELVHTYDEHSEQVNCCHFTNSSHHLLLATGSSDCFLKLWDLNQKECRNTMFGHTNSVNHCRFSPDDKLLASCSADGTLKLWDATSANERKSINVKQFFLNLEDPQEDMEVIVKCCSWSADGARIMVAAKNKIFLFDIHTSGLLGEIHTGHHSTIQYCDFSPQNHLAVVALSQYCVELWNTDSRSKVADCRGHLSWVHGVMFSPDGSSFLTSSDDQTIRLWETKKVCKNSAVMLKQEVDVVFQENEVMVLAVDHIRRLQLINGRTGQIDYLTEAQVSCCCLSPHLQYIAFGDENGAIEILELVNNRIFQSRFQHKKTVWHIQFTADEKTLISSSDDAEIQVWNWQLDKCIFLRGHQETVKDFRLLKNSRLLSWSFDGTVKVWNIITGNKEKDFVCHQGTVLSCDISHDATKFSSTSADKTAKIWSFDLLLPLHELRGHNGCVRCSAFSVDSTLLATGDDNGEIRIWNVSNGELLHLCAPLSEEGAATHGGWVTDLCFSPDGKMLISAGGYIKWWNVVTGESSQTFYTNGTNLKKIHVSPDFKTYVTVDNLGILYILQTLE
#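 Assay system: Apoptosome proteins | Medium: pH 7.5 Hepes buffer with CHAPS, BSA, DTT | Also added: Cytochrome c and DEVD-Rh110 substrate | Times: 30 min plus 50 min, RT | Detection: Rhodamine 110 fluorescence at Ex 480/Em 540 nm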
# MEKK2mut PB1 HTS: MEK5 binding signal on mutant MEKK2 PB1, primary screen, biochemical, multiplex bead flow cytometry, Alexa488-MEK5; Alexa488-MEK5 binding to MEKK2 mutant; percent response, % at 10 µM; 0.35% of 290,000 active; in the data active means percent response above about 24%, passing the limit was not always enough
# MEKK2wt PB1 HTS: modulators of MEK5 binding to wildtype MEKK2, primary screen, biochemical, multiplex bead flow cytometry, Alexa488-MEK5; 1.1% of 290,000 active; Mitogen-activated protein kinase kinase kinase 2 (Homo sapiens), Q9Y2U5; binding response (% of control), % at 10 µM; Alexa488-MEK5 binding to MEKK2 WT; actives lie on both sides; AID 1531, 2009; in the data active means binding response below about 67% or above about 130%
# MEKK3 PB1 HTS: modulators of MEKK3-MEK5 PB1 binding, primary screen, biochemical, wildtype MEKK3, multiplex bead flow cytometry, Alexa488-MEK5 | bead-based flow cytometry, Alexa488-MEK5 binding to MEKK3; actives lie on both sides; 0 = blocked by unlabeled MEK5, 100 = vehicle | binding response (% of control), % at 10 µM | 1.4% of 290,000 active | AID 1529, 2009;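 active means binding response more than 3 SD above or below the average of its plate-row segment, actives on both sides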;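 further: Alexa488 bead fluorescence after subtracting the streptavidin-only scavenger bead signal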
# DSG3 Ab inh: inhibitors of pemphigus antibody binding to DSG3, primary screen, biochemical, bead-based, flow cytometry, scFv-GFP; 0.48% of 310,000 active; Desmoglein-3 (Homo sapiens), P32926; binding (percent of control), % at 10 µM; AID 588358, 2011; DSG3-coupled beads, scFv-anti-DSG3-GFP binding; active compounds read low;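 active means binding more than 3 SD below its plate's average and above zero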;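 further: hits lower antibody fragment binding to DSG3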
# MEKK2wt confirm: modulators of MEK5 binding to wildtype MEKK2, confirmation, biochemical, single concentration, multiplex bead flow cytometry; shares compounds with MEKK3 PB1 HTS; 2.4% of 5,900 active; binding response (% of control), % at 10 µM; Alexa488-MEK5 binding to MEKK2 WT; actives lie on both sides; in the data active means binding response below about 16% or above about 210%; inactive means in between
# MEKK2mut-MEK5: mutant MEKK2 PB1-MEK5 binding signal retest – biochemical, single concentration, multiplex bead flow cytometry, confirmation; shares compounds with MEKK3 PB1 HTS; Alexa488-MEK5 binding to MEKK2 mutant; percent response, % at 10 µM; 2% of 5,900 active; AID 1893, 2009; in the data active means percent response mostly above about 71%, no sharp cut-off; inactive means mostly below about 38%;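 further: higher means compound restores mutant binding toward wildtype level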
# MEKK3 confirm: MEKK3 wild-type PB1 binding to MEK5, inhibitors, confirmation, biochemical, bead multiplex flow cytometry, single concentration, wildtype; 1.8% of 5,900 active; binding response (% of control), % at 10 µM; shares compounds with MEKK3 PB1 HTS; Alexa488-MEK5 binding to MEKK3; active compounds read low;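 active means binding response below 72% of control, or above a set upper limit, though filed actives all read lower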;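 further: 100% = DMSO only wells and 0% = binding blocked by excess unlabeled MEK5; lower values mean stronger disruption of MEK5 binding to MEKK3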
# Casp3 counter: CASP3 inhibitor validation, counterassay for project on UBE2N polyubiquitination blockers, biochemical, one dose | AID 488856, 2010 | 4% of 1,400 active | inhibition, % at 20 µM | shares compounds with UBC13 inh | Recombinant caspase-3, Caspase-Glo 3/7 luminescence, 60 min;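 active means mean inhibition across replicates above about 26%, limit read from the data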;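 further: plate controls were DMSO with caspase-3 for no effect and DMSO wells lacking enzyme for full effect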
# UBC13 confirm: UBC13 polyubiquitination inhibitors, single-point retest, confirmation, biochemical, TR-FRET, single concentration. shares compounds with UBC13 inh. inhibition, % at 10 µM. 68% of 1,400 active. AID 488859, 2010; in the data active means inhibition above about 45%
# * marks the source's active call; other numbers are inactive results; / = not tested or not shown; [ ] = remark or other dose.
SMILES,UBC13 inh,Apaf1 inhib,MEKK2mut PB1 HTS,MEKK2wt PB1 HTS,MEKK3 PB1 HTS,DSG3 Ab inh,MEKK2wt confirm,MEKK2mut-MEK5,MEKK3 confirm,others
CNCC(O)c1cc(OCc2ccccc2)c(OCc2ccccc2)cc1F (centres undefined),52.6*,7.9,17.0,138.0*,103.0,104.7,125.0,12.0,104.0,Casp3 counter=1.8;UBC13 confirm=38.6
COC(=O)CCCC(NC(=S)N1CC2C[C@@H](C1)Cn1c2cccc1=O)C(=O)OC (some centres undefined),-7.8,-2.0,6.0,107.0,109.0,97.5,/,/,/,
O=c1[nH]c(O)c(/C=C2/C=CC(c3cc(Cl)ccc3Cl)=N2)c(=O)[nH]1,-6.9,12.1,1.0,63.0*[inhibitor],109.0,93.7,66.0,-14.0,95.0,
CCc1ccc(NC2=NCCCS2)cc1,9.4,-7.2,3.0,105.0,102.0,/,/,/,/,
COC(=O)C1=C(c2ccccc2)C[C@@H]2CC[C@H]1N2C(=O)N1CCC(C)CC1,5.5,4.8,5.0,108.0,105.0,105.0,/,/,/,
CNCC(O)c1cccc(OC(=O)c2ccccc2C)c1 (centres undefined),7.0,-3.2,/,/,/,111.7,/,/,/,
O=C1C2CCN(CC2)C12CC2c1ccc(C(F)(F)F)cc1 (centres undefined),-6.4,-6.2,-1.0,99.0,98.0,/,/,/,/,
Cc1[nH]c2ccc(O)cc2c1CCN,18.7,-0.8,/,/,/,106.2,/,/,/,
CN1/C(=C\C=Nc2ccccc2)C(C)(C)c2ccccc21,-9.3,6.8,1.0,0.0*[inhibitor],80.0,115.4,104.0,4.0,100.0,
O=C(N/N=C/c1c(O)n(CCC2=CCCCC2)c(=O)[nH]c1=O)c1ccccc1,-17.1,17.4,1.0,111.0,149.0*,103.0,100.0,-1.0,104.0,
COc1ccc(N2CCN(CCCN)CC2)cc1,6.8,4.5,23.0,152.0*,104.0,109.6,162.0,34.0,108.0,
Cc1ccc(C(=O)N[C@@H](C)CN2C3=NC[C@H](Cc4ccccc4)N3C[C@H]2Cc2ccc(O)cc2)cc1Br,65.1*,28.3,31.0*,168.0*,112.0,/,155.0,25.0,88.0,Casp3 counter=2.5;UBC13 confirm=64.6*
Clc1ccc(C2NCCc3[nH]cnc32)cc1 (centres undefined),2.8,-6.9,51.0*,137.0*,109.0,97.1,127.0,12.0,104.0,
Cc1ccc(C(=O)N[C@@H](C)CN2C3=NC[C@@H](Cc4ccccc4)N3C[C@H]2Cc2ccc(O)cc2)cc1Br,77.0*,27.9,103.0*,248.0*,108.0,/,159.0,61.0,107.0,Casp3 counter=-1.2;UBC13 confirm=75.7*

# Screening data: PubChem, several laboratories
